# Laboratory results published in ChEMBL document CHEMBL1155504, “Synthesis of 4-[(diethylamino)methyl]-phenol derivatives as novel cholinesterase inhibitors with selectivity towards butyrylcholinesterase” (Bioorg Med Chem Lett, 2010).
# Activity calls are given as the source filed them. No cut-off for these calls is given here.
# How the values were obtained:
# Acetylcholinesterase = Acetylcholinesterase (Electrophorus electricus, UniProt O42275); assay: Inhibition of electric eel AChE after 15 mins by Ellman's method
# Cholinesterase = Cholinesterase (Equus caballus, UniProt P81908); assay: Inhibition of horse serum BChE after 15 mins by Ellman's method
# [1] = Selectivity ratio of IC50 for electric eel AChE to IC50 for horse serum BChE
# How it was run: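 Ellman assay for each enzyme: enzyme, DTNB and test compound in 0.1 M potassium phosphate buffer, pH 8.0, pre-incubated 15 min at 37 °C. Started with ATC (AChE) or BTC (BChE) and read at 412 nm for 1 min. Five compound concentrations, each in triplicate; DMSO reference, enzyme-free blank. Ratio taken from the two IC50 values.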
# [2] = target: Acetylcholinesterase (Electrophorus electricus) (UniProt O42275); assay: Mixed-type inhibition of electric eel AChE at 50 to 100 nM by Lineweaver-Burke plot analysis
# How it was run: (§1)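 Ellman assay: enzyme, DTNB and inhibitor in 0.1 M potassium phosphate buffer, pH 8.0, pre-incubated 15 min at 37 °C. Reaction started with acetylthiocholine at 100–400 (unit unclear) and followed by absorbance at 412 nm. Inhibitor absent or at two levels. Inhibition type assigned from Lineweaver–Burk plots (1/V versus 1/[S]).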
# [3] = target: Cholinesterase (Equus caballus) (UniProt P81908); assay: Mixed-type inhibition of horse serum BChE at 10 to 20 nM by Lineweaver-Burke plot analysis
# How it was run: as §1, with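 “butyrylthiocholine” for “acetylthiocholine”, “100–500” for “100–400”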
# Sequence of Acetylcholinesterase (O42275 whole entry): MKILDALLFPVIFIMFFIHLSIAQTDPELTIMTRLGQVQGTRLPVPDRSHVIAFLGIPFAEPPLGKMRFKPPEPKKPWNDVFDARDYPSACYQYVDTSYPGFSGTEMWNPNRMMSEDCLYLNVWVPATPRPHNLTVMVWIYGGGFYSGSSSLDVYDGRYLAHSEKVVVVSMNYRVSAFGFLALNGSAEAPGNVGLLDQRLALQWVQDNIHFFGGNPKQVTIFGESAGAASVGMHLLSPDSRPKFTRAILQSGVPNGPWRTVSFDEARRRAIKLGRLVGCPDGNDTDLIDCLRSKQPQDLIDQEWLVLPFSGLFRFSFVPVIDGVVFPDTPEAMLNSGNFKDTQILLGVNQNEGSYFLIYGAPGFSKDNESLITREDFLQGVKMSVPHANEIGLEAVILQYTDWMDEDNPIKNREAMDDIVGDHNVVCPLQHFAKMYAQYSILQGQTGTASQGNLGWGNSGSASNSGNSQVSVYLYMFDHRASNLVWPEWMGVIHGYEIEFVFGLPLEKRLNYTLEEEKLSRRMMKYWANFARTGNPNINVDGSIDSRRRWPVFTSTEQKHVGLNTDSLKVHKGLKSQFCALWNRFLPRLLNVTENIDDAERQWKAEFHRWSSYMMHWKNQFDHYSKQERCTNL
# Sequence of Cholinesterase (P81908 whole entry): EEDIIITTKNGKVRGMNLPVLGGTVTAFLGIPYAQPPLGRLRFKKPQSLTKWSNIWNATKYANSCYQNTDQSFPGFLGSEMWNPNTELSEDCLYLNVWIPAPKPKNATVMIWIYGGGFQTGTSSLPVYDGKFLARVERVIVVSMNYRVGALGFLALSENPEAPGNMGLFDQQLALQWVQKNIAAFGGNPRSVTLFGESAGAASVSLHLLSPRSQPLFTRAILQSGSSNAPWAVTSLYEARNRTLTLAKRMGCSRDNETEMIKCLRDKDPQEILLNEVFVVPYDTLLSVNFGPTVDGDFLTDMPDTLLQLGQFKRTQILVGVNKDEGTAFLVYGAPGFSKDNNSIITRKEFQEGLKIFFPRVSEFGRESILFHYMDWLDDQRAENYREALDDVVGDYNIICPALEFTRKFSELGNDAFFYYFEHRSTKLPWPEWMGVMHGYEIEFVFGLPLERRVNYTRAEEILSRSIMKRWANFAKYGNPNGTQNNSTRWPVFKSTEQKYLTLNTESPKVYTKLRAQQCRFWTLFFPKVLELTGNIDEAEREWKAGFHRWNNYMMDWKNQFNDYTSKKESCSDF
# Sequence of Acetylcholinesterase (Electrophorus electricus) (O42275 24-633 limits assumed): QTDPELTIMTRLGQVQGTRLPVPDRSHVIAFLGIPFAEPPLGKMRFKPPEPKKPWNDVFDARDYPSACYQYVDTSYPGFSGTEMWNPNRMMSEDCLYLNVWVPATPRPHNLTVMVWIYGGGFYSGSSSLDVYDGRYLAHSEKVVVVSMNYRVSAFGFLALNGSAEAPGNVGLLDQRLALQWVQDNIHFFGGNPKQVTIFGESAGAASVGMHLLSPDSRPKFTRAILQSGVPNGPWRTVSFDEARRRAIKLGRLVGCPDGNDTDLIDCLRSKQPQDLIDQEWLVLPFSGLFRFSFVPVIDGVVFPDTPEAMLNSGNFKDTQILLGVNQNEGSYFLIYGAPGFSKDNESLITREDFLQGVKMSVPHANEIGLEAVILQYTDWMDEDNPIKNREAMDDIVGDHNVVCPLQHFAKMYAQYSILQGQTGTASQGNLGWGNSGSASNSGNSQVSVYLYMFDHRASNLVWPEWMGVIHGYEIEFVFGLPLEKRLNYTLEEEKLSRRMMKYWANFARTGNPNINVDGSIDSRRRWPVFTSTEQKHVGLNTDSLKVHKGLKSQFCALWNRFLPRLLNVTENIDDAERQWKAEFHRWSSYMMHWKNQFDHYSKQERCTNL
# Sequence of Cholinesterase (Equus caballus) (P81908 whole entry): as the sequence (P81908 whole entry) above
SMILES,IC50 (Acetylcholinesterase),IC50 (Cholinesterase),Ratio IC50 [1],inhibition [2],Activity [3]
CCCN(CCC)CCCCCCCCCCOc1ccc(CN(CC)CC)cc1,340 nM,26 nM,13.1,–,–
CCN(CC)Cc1ccc(OCCCCN2CCCCC2)cc1,6740 nM,710 nM,9.4,–,–
CCCCN(CCCC)CCCCCCCCCCOc1ccc(CN(CC)CC)cc1,260 nM,15 nM,16.5,–,–
CCCN(CCC)CCCCOc1ccc(CN(CC)CC)cc1,13700 nM,11700 nM,1.17,–,–
CCN(CC)Cc1ccc(OCCCCN2CCN(C)CC2)cc1,5580 nM,9730 nM,0.57,–,–
CCN(CC)CCCCOc1ccc(CN(CC)CC)cc1,10600 nM,2740 nM,3.87,–,–
CCCN(CCC)CCCCCCOc1ccc(CN(CC)CC)cc1,2160 nM,1340 nM,1.61,–,–
CCN1CCN(CCCCCCCCCCOc2ccc(CN(CC)CC)cc2)CC1,580 nM,190 nM,3.1,–,–
CCN(CC)Cc1ccc(OCCCCCN2CCCCC2)cc1,4310 nM,670 nM,6.44,–,–
CCN(CC)Cc1ccc(OCCCCCCCCN2CCCCC2)cc1,92 nM,7.3 nM,12.5,Active,Active
CCN(CC)Cc1ccc(OCCCCN2CCCC2)cc1,3420 nM,1400 nM,2.44,–,–
CCCCN(CCCC)CCCCCCOc1ccc(CN(CC)CC)cc1,670 nM,230 nM,2.92,–,–
CCN(CC)Cc1ccc(OCCCCCCCCCCN2CCCCC2)cc1,600 nM,78 nM,7.66,–,–
CCN1CCN(CCCCCCCCOc2ccc(CN(CC)CC)cc2)CC1,77 nM,14 nM,5.38,–,–
CCN(CC)Cc1ccc(OCCCCCCN2CCN(C)CC2)cc1,1820 nM,3760 nM,0.48,–,–
CCN(CC)Cc1ccc(OCCCCCCCCN2CCCC2)cc1,84 nM,15 nM,5.42,–,–
CCN(CC)CCCCCCCCCCOc1ccc(CN(CC)CC)cc1,310 nM,27 nM,11.3,–,–
CCN(CC)Cc1ccc(OCCCCCN2CCN(C)CC2)cc1,2480 nM,9350 nM,0.27,–,–

SMILES,IC50 (Acetylcholinesterase),IC50 (Cholinesterase),Ratio IC50 [1],inhibition [2],Activity [3]
CCN(CC)Cc1ccc(OCCCCCCN2CCCC2)cc1,440 nM,1280 nM,0.34,–,–
CCCN(CCC)CCCCCOc1ccc(CN(CC)CC)cc1,5590 nM,1780 nM,3.13,–,–
CCCN(CCC)CCCCCCCCOc1ccc(CN(CC)CC)cc1,170 nM,9.1 nM,18.8,–,–
CCCCN(CCCC)CCCCCCCCOc1ccc(CN(CC)CC)cc1,140 nM,17 nM,8.45,–,–
CCCCN(CCCC)CCCCOc1ccc(CN(CC)CC)cc1,10300 nM,2520 nM,4.01,–,–
CCN1CCN(CCCCCOc2ccc(CN(CC)CC)cc2)CC1,1760 nM,3080 nM,0.57,–,–
CCCCN(CCCC)CCCCCOc1ccc(CN(CC)CC)cc1,2460 nM,1900 nM,1.29,–,–
CCN(CC)Cc1ccc(OCCCCCN2CCCC2)cc1,500 nM,1540 nM,0.32,–,–
CCN(CC)Cc1ccc(OCCCCCCCCCCN2CCCC2)cc1,300 nM,68 nM,4.41,–,–
CCN(CC)Cc1ccc(OCCCCCCN2CCCCC2)cc1,890 nM,1370 nM,0.65,–,–
CCN(CC)Cc1ccc(OCCN2CCCCC2)cc1,13700 nM,10100 nM,1.35,–,–
CCN(CC)CCCCCOc1ccc(CN(CC)CC)cc1,8370 nM,4420 nM,1.89,–,–
CCN(CC)Cc1ccc(OCCN2CCN(C)CC2)cc1,11500 nM,20300 nM,0.56,–,–
CCN1CCN(CCCCCCOc2ccc(CN(CC)CC)cc2)CC1,1620 nM,2200 nM,0.74,–,–
CCN(CC)CCCCCCOc1ccc(CN(CC)CC)cc1,960 nM,1660 nM,0.58,–,–
CCN(CC)CCCCCCCCOc1ccc(CN(CC)CC)cc1,140 nM,48 nM,2.99,–,–
CCN(CC)Cc1ccc(OCCCCCCCCN2CCN(C)CC2)cc1,210 nM,11 nM,18.6,–,–
CCN(CC)Cc1ccc(OCCCCCCCCCCN2CCN(C)CC2)cc1,540 nM,33 nM,16.5,–,–
